Common to all, as to assay type: functional
Test [1] has as its system Escherichia coli. Kind of test: Antibacterial activity against Escherichia coli ATCC 25922 assessed as inhibition of bacterial growth after 24 hrs by microbroth dilution method. The essentials:
(§1)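 Bacterial inoculum set to 1×10^5 CFU with sterile saline. Test agents and reference drugs, from DMSO stocks, diluted in Mueller-Hinton broth to 512, 256, 128, 64, 32, 16, 8, 4, 2, 1 and 0.5 µg/mL. Inoculated dilutions incubated 37 °C for 24 h.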

Test [2] has as its system Staphylococcus aureus. Nature of the test: Antibacterial activity against methicillin resistant Staphylococcus aureus assessed as inhibition of bacterial growth after 24 hrs by microbroth dilution method. An outline of the steps: (§2)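 Inoculum adjusted in sterile saline to 1×10^5 CFU. Compounds dissolved in DMSO as stock, then diluted in Mueller-Hinton broth as a two-fold series from 512 to 0.5 µg/mL (11 levels). Inoculated dilutions incubated at 37 °C for 24 h, and the MIC recorded.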

In test [3] the test system is Pseudomonas aeruginosa. Nature of the test: Antibacterial activity against Pseudomonas aeruginosa assessed as inhibition of bacterial growth after 24 hrs by microbroth dilution method. An outline of the steps:
as §1

Test [4] has as its system Staphylococcus aureus. Nature of the test: Antibacterial activity against Staphylococcus aureus assessed as inhibition of bacterial growth after 24 hrs by microbroth dilution method. The essentials:
as §1

Test [5] relates to Staphylococcus aureus. Nature of the test: Potency index, ratio of norfloxacin MIC to compound MIC for antibacterial activity against Staphylococcus aureus incubated for 24 hrs by microbroth dilution method.
Test [6] concerns Escherichia coli. Nature of the test: Antibacterial activity against Escherichia coli assessed as inhibition of bacterial growth after 24 hrs by microbroth dilution method. An outline of the steps:
as §1

Another test relates to Acinetobacter baumannii. Nature of the test: Antibacterial activity against Acinetobacter baumannii assessed as inhibition of bacterial growth after 24 hrs by microbroth dilution method. The essentials:
as §1

Test [7] deals with Staphylococcus aureus. Kind of test: Antibacterial activity against Staphylococcus aureus ATCC 25923 assessed as inhibition of bacterial growth after 24 hrs by microbroth dilution method. The essentials:
as §1

Another test deals with Enterococcus faecalis. Nature of the test: Antibacterial activity against Enterococcus faecalis assessed as inhibition of bacterial growth after 24 hrs by microbroth dilution method. An outline of the steps:
as §1

For test [8], the system named is Pseudomonas aeruginosa. Kind of test: Antibacterial activity against Pseudomonas aeruginosa ATCC 27853 assessed as inhibition of bacterial growth after 24 hrs by microbroth dilution method. The essentials: as §1
Test [9] deals with Staphylococcus aureus. Kind of test: Antibacterial activity against Staphylococcus aureus ATCC 29213 assessed as inhibition of bacterial growth after 24 hrs by microbroth dilution method. An outline of the steps: as §2
The subject of another test is Klebsiella pneumoniae. Kind of test: Antibacterial activity against Klebsiella pneumoniae assessed as inhibition of bacterial growth after 24 hrs by microbroth dilution method. An outline of the steps:
as §1

In brackets after ≈: the same amount, converted by molar mass.

`Cc1ncc([N+](=O)[O-])n1Cc1cc(O)c2c(c1)C(=O)c1cccc(O)c1C2=O`: the MIC in the test on Escherichia coli [1] is 64 µg/mL (≈ 169 µM); in the test with Staphylococcus aureus [2], 64 µg/mL (≈ 169 µM); in the test with Pseudomonas aeruginosa [3], 64 µg/mL (≈ 169 µM); in the test on Staphylococcus aureus [4] it was 4 µg/mL (≈ 10.5 µM); in the test with Escherichia coli [6], 128 µg/mL (≈ 337 µM); in the test on Acinetobacter baumannii, 32 µg/mL (≈ 84.4 µM). Also, the MIC is 16 µg/mL (≈ 42.2 µM) in the test with Staphylococcus aureus [7]; 128 µg/mL (≈ 337 µM) with Enterococcus faecalis; 32 µg/mL (≈ 84.4 µM) in the test on Pseudomonas aeruginosa [8]; 128 µg/mL (≈ 337 µM) with Staphylococcus aureus [9]; 128 µg/mL (≈ 337 µM) in the test on Klebsiella pneumoniae. The Ratio in the test on Staphylococcus aureus [5] is given as 2.

With `Cc1ccc2c(c1)ncn2Cc1cc(O)c2c(c1)C(=O)c1cccc(O)c1C2=O`, the MIC was found to be 32 µg/mL (≈ 83.2 µM) with Escherichia coli [1]; 64 µg/mL (≈ 166 µM) with Staphylococcus aureus [2]; 32 µg/mL (≈ 83.2 µM) in the test on Pseudomonas aeruginosa [3]; 32 µg/mL (≈ 83.2 µM) in the test on Staphylococcus aureus [4]; 64 µg/mL (≈ 166 µM) in the test on Escherichia coli [6]; 64 µg/mL (≈ 166 µM) in the test with Acinetobacter baumannii. Moreover, the MIC in the test with Staphylococcus aureus [7] came to 32 µg/mL (≈ 83.2 µM); with Enterococcus faecalis, 32 µg/mL (≈ 83.2 µM); with Pseudomonas aeruginosa [8] it was 64 µg/mL (≈ 166 µM); with Staphylococcus aureus [9], 32 µg/mL (≈ 83.2 µM); in the test on Klebsiella pneumoniae it was 64 µg/mL (≈ 166 µM).

As to `O=C1c2cccc(O)c2C(=O)c2c(O)cc(Cn3cnc4cc([N+](=O)[O-])ccc43)cc21`, the MIC worked out at 32 µg/mL (≈ 77 µM) in the test with Escherichia coli [1]; 64 µg/mL (≈ 154 µM) with Staphylococcus aureus [2]; 32 µg/mL (≈ 77 µM) with Pseudomonas aeruginosa [3]; 32 µg/mL (≈ 77 µM) with Staphylococcus aureus [4]; 64 µg/mL (≈ 154 µM) in the test on Escherichia coli [6]; 32 µg/mL (≈ 77 µM) in the test with Acinetobacter baumannii. Further, the minimal inhibitory concentration (MIC) amounted to 64 µg/mL (≈ 154 µM) in the test on Staphylococcus aureus [7]; 16 µg/mL (≈ 38.5 µM) with Enterococcus faecalis; 32 µg/mL (≈ 77 µM) in the test with Pseudomonas aeruginosa [8]; 32 µg/mL (≈ 77 µM) in the test on Staphylococcus aureus [9]; 64 µg/mL (≈ 154 µM) with Klebsiella pneumoniae.

As for `O=C1c2cccc(O)c2C(=O)c2c(O)cc(Cn3nnc4ccccc43)cc21`, the MIC was 32 µg/mL (≈ 86.2 µM) in the test on Escherichia coli [1]; 32 µg/mL (≈ 86.2 µM) in the test with Staphylococcus aureus [2]; 128 µg/mL (≈ 345 µM) in the test on Pseudomonas aeruginosa [3]; 128 µg/mL (≈ 345 µM) in the test on Staphylococcus aureus [4]; 128 µg/mL (≈ 345 µM) in the test with Escherichia coli [6]; 16 µg/mL (≈ 43.1 µM) in the test with Acinetobacter baumannii. Besides, the MIC came to 256 µg/mL (≈ 689 µM) with Staphylococcus aureus [7]; 32 µg/mL (≈ 86.2 µM) in the test with Enterococcus faecalis; 64 µg/mL (≈ 172 µM) in the test on Pseudomonas aeruginosa [8]; 32 µg/mL (≈ 86.2 µM) with Staphylococcus aureus [9]; 128 µg/mL (≈ 345 µM) in the test with Klebsiella pneumoniae.

With `CCn1cc(C(=O)O)c(=O)c2cc(F)c(N3CCNCC3)cc21` [NORFLOXACIN], the MIC was found to be 8 µg/mL (≈ 25.1 µM) in the test on Escherichia coli [1]; 8 µg/mL (≈ 25.1 µM) with Staphylococcus aureus [2]; 8 µg/mL (≈ 25.1 µM) in the test on Pseudomonas aeruginosa [3]; 8 µg/mL (≈ 25.1 µM) with Staphylococcus aureus [4]; 16 µg/mL (≈ 50.1 µM) in the test on Escherichia coli [6]; 0.5 µg/mL (≈ 1.57 µM) in the test with Acinetobacter baumannii. Besides, the MIC in the test on Staphylococcus aureus [7] is 1 µg/mL (≈ 3.13 µM); in the test with Enterococcus faecalis it was 32 µg/mL (≈ 100 µM); with Pseudomonas aeruginosa [8], 2 µg/mL (≈ 6.26 µM); in the test on Staphylococcus aureus [9] it was 1 µg/mL (≈ 3.13 µM); with Klebsiella pneumoniae, 4 µg/mL (≈ 12.5 µM).

Turning to `O=C1c2cccc(O)c2C(=O)c2c(O)cc(Cn3c4ccccc4c4ccccc43)cc21`, the MIC with Escherichia coli [1] is 64 µg/mL (≈ 153 µM); with Staphylococcus aureus [2], 32 µg/mL (≈ 76.3 µM); with Pseudomonas aeruginosa [3], 64 µg/mL (≈ 153 µM); in the test with Staphylococcus aureus [4], 8 µg/mL (≈ 19.1 µM); with Escherichia coli [6] it was 128 µg/mL (≈ 305 µM); in the test on Acinetobacter baumannii it was 64 µg/mL (≈ 153 µM). Besides, the MIC with Staphylococcus aureus [7] amounted to 16 µg/mL (≈ 38.1 µM); in the test with Enterococcus faecalis it was 128 µg/mL (≈ 305 µM); in the test on Pseudomonas aeruginosa [8], 64 µg/mL (≈ 153 µM); in the test with Staphylococcus aureus [9] it was 32 µg/mL (≈ 76.3 µM); in the test on Klebsiella pneumoniae, 128 µg/mL (≈ 305 µM).

With `O=C1c2cccc(O)c2C(=O)c2c(O)cc(Cn3cncn3)cc21`, the MIC with Escherichia coli [1] is 64 µg/mL (≈ 199 µM); in the test on Staphylococcus aureus [2] it was 32 µg/mL (≈ 99.6 µM); in the test on Pseudomonas aeruginosa [3], 32 µg/mL (≈ 99.6 µM); in the test with Staphylococcus aureus [4], 8 µg/mL (≈ 24.9 µM); with Escherichia coli [6] it was 64 µg/mL (≈ 199 µM); with Acinetobacter baumannii it was 32 µg/mL (≈ 99.6 µM). Also, the minimal inhibitory concentration (MIC) amounted to 16 µg/mL (≈ 49.8 µM) in the test on Staphylococcus aureus [7]; 128 µg/mL (≈ 398 µM) with Enterococcus faecalis; 32 µg/mL (≈ 99.6 µM) in the test on Pseudomonas aeruginosa [8]; 32 µg/mL (≈ 99.6 µM) with Staphylococcus aureus [9]; 64 µg/mL (≈ 199 µM) in the test with Klebsiella pneumoniae.

As to `O=C1c2cccc(O)c2C(=O)c2c(O)cc(CSc3nc4ccccc4[nH]3)cc21`, the MIC with Escherichia coli [1] worked out at 128 µg/mL (≈ 318 µM); with Staphylococcus aureus [2], 32 µg/mL (≈ 79.5 µM); in the test with Pseudomonas aeruginosa [3], 128 µg/mL (≈ 318 µM); in the test with Staphylococcus aureus [4] it was 4 µg/mL (≈ 9.94 µM); with Escherichia coli [6], 64 µg/mL (≈ 159 µM); in the test on Acinetobacter baumannii, 16 µg/mL (≈ 39.8 µM). Moreover, the MIC was determined as 128 µg/mL (≈ 318 µM) in the test on Staphylococcus aureus [7]; 32 µg/mL (≈ 79.5 µM) in the test with Enterococcus faecalis; 64 µg/mL (≈ 159 µM) in the test with Pseudomonas aeruginosa [8]; 16 µg/mL (≈ 39.8 µM) in the test on Staphylococcus aureus [9]; 64 µg/mL (≈ 159 µM) with Klebsiella pneumoniae.

With `O=C1c2cccc(O)c2C(=O)c2c(O)cc(CCl)cc21`, the minimum inhibitory concentration (MIC) is 32 µg/mL (≈ 111 µM) in the test with Escherichia coli [1]; 32 µg/mL (≈ 111 µM) in the test on Staphylococcus aureus [2]; 64 µg/mL (≈ 222 µM) with Pseudomonas aeruginosa [3]; 64 µg/mL (≈ 222 µM) in the test with Staphylococcus aureus [4]; 128 µg/mL (≈ 443 µM) in the test with Escherichia coli [6]; 64 µg/mL (≈ 222 µM) in the test with Acinetobacter baumannii. The MIC in the test with Staphylococcus aureus [7] was determined as 64 µg/mL (≈ 222 µM); in the test with Enterococcus faecalis it was 256 µg/mL (≈ 887 µM); with Pseudomonas aeruginosa [8], 32 µg/mL (≈ 111 µM); with Staphylococcus aureus [9] it was 128 µg/mL (≈ 443 µM); with Klebsiella pneumoniae it was 32 µg/mL (≈ 111 µM).

The record behind these values is ChEMBL document CHEMBL4732030, “Aloe-emodin derived azoles as a new structural type of potential antibacterial agents: design, synthesis, and evaluation of the action on membrane, DNA, and MRSA DNA isomerase” (RSC Med Chem, 2021).
